In ChEMBL document CHEMBL4257545, “Synthesis of novel perillyl-dihydropyrimidinone hybrids designed for antiproliferative activity” (Medchemcomm, 2018):
The source made the active and inactive calls. The rule behind the calls is not given here.

Legend:
MCF7 [1] = experiment: Antiproliferative activity against human MCF7 cells at 25 uM after 48 hrs by sulforhodamine B assay; assay type: functional, cell-based
Outline: (§1)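 Growth-inhibition profile of each tumour line at a single compound concentration of 25 μM. Cells were treated in DMSO/RPMI (final DMSO 0.2%) for 48 h at 37 °C, 5% CO2. Cells were fixed with 50% TCA before and after exposure. Cellular protein was quantified by sulforhodamine B staining at 540 nm.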

NCI/ADR-RES [2] = experiment: Antiproliferative activity against human NCI/ADR-RES cells at 25 uM after 48 hrs by sulforhodamine B assay; assay type: functional, cell-based; outline: as §1
786-0 [3] = experiment: Antiproliferative activity against human 786-0 cells at 25 uM after 48 hrs by sulforhodamine B assay; assay type: functional, cell-based; outline: as §1
HT-29 [4] = experiment: Antiproliferative activity against human HT-29 cells at 25 uM after 48 hrs by sulforhodamine B assay; assay type: functional, cell-based; outline: as §1
UACC-62 [5] = experiment: Antiproliferative activity against human UACC62 cells at 25 uM after 48 hrs by sulforhodamine B assay; assay type: functional, cell-based; outline: as §1
PC-3 [6] = experiment: Antiproliferative activity against human PC3 cells at 25 uM after 48 hrs by sulforhodamine B assay; assay type: functional, cell-based; outline: as §1
OVCAR-3 [7] = experiment: Antiproliferative activity against human OVCAR3 cells at 25 uM after 48 hrs by sulforhodamine B assay; assay type: functional, cell-based; outline: as §1
UACC-62 [8] = experiment: Antiproliferative activity against human UACC62 cells assessed as cell growth inhibition after 48 hrs by sulforhodamine B assay; assay type: functional; settings: UACC-62, 48 h
Outline: (§2)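 Human tumour lines and HaCaT normal keratinocytes in 96-well plates, exposed to compound in DMSO/RPMI (final DMSO 0.2%) for 48 h at 37 °C, 5% CO2. Cells were fixed with 50% trichloroacetic acid at time zero and after treatment. Protein was stained with sulforhodamine B and read at 540 nm. TGI (total growth inhibition) was derived by non-linear regression from triplicate runs.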

U-251 = experiment: Antiproliferative activity against human U251 cells assessed as cell growth inhibition after 48 hrs by sulforhodamine B assay; assay type: functional; settings: U-251, 48 h; outline: as §2
MCF7 [9] = experiment: Antiproliferative activity against human MCF7 cells assessed as cell growth inhibition after 48 hrs by sulforhodamine B assay; assay type: functional; settings: MCF7, 48 h; outline: as §2
NCI/ADR-RES [10] = experiment: Antiproliferative activity against human NCI/ADR-RES cells assessed as cell growth inhibition after 48 hrs by sulforhodamine B assay; assay type: functional; outline: as §2
786-0 [11] = experiment: Antiproliferative activity against human 786-0 cells assessed as cell growth inhibition after 48 hrs by sulforhodamine B assay; assay type: functional; settings: 786-0, 48 h; outline: as §2
NCI-H460 = experiment: Antiproliferative activity against human NCI-H460 cells assessed as cell growth inhibition after 48 hrs by sulforhodamine B assay; assay type: functional; settings: NCI-H460, 48 h; outline: as §2
PC-3 [12] = experiment: Antiproliferative activity against human PC3 cells assessed as cell growth inhibition after 48 hrs by sulforhodamine B assay; assay type: functional; settings: PC-3, 48 h; outline: as §2
OVCAR-3 [13] = experiment: Antiproliferative activity against human OVCAR3 cells assessed as cell growth inhibition after 48 hrs by sulforhodamine B assay; assay type: functional; settings: OVCAR-3, 48 h; outline: as §2
HT-29 [14] = experiment: Antiproliferative activity against human HT-29 cells assessed as cell growth inhibition after 48 hrs by sulforhodamine B assay; assay type: functional; settings: HT-29, 48 h; outline: as §2
HaCaT = experiment: Cytotoxicity against human HaCaT cells assessed as cell growth inhibition after 48 hrs by sulforhodamine B assay; assay type: cell-based; outline: as §2
[15] = Selectivity index, ratio of TGI for human HaCaT cells to TGI for human U251 cells; assay type: toxicity; settings: HaCaT cells and U251 cells, read-out: Selectivity Index

SMILES | Activity (MCF7 [1]) | Activity (NCI/ADR-RES [2]) | Activity (786-0 [3]) | Activity (HT-29 [4]) | Activity (UACC-62 [5]) | Activity (PC-3 [6]) | Activity (OVCAR-3 [7]) | TGI (UACC-62 [8]) [µM] | TGI (U-251) [µM] | TGI (MCF7 [9]) [µM] | TGI (NCI/ADR-RES [10]) [µM] | TGI (786-0 [11]) [µM] | TGI (NCI-H460) [µM] | TGI (PC-3 [12]) [µM] | TGI (OVCAR-3 [13]) [µM] | TGI (HT-29 [14]) [µM] | TGI (HaCaT) [µM] | selectivity ratio [15]
CCOC(=O)C1=C(C)NC(=S)NC1c1cccc(O)c1 (configuration not stated) | Active | Active | Active | Active | Active | Active | Active |  |  |  |  |  |  |  |  |  |  | 
C=C(C)[C@@H]1CC=C(Cn2cc(COc3cc(C4NC(=O)NC(C)=C4C(=O)OCC)ccc3OC)nn2)CC1 (some centres not stated) |  |  |  |  |  |  |  | 37.8 | 98.1 | > 100 | > 100 | > 100 | > 100 | > 100 | 13.5 | > 100 | 79.75 | 
C=C(C)[C@@H]1CC=C(Cn2cc(COc3cccc(C4NC(=O)NC5=C4C(=O)CC(C)(C)C5)c3)nn2)CC1 (some centres not stated) |  |  |  |  |  |  |  | 20.9 | 26 | 31 | > 100 | > 100 | 51.6 | 21.9 | > 100 | 49 | 36.44 | 
C=C(C)[C@@H]1CC=C(Cn2cc(COc3ccc(C4NC(=O)NC(C)=C4C(=O)OCC)cc3)nn2)CC1 (some centres not stated) |  |  |  |  |  |  |  | 19.2 | 12.4 | 43.1 | > 100 | 97.1 | > 100 | 92.2 | 6.9 | 77.1 | 165.69 | 
C=C(C)[C@@H]1CC=C(Cn2cc(COc3ccccc3C3NC(=O)NC(C)=C3C(=O)OCC)nn2)CC1 (some centres not stated) |  |  |  |  |  |  |  | > 100 | > 100 | > 100 | > 100 | > 100 | > 100 | > 100 | 81.2 | > 100 | 294.37 | 
C=C(C)[C@@H]1CC=C(Cn2cc(COc3ccc(C4NC(=O)NC(C)=C4C(C)=O)cc3)nn2)CC1 (some centres not stated) |  |  |  |  |  |  |  | 20.5 | 20 | 29 | > 100 | 23.3 | 78.2 | 49.3 | 32.6 | 62.6 | 44.47 | 
C=C(C)[C@@H]1CC=C(Cn2cc(COc3cc(C4NC(=O)NC5=C4C(=O)CC(C)(C)C5)ccc3OC)nn2)CC1 (some centres not stated) |  |  |  |  |  |  |  | 62 | 8.28 | 44.8 | > 100 | > 100 | > 100 | 79.9 | > 100 | > 100 | 451.02 | 54.5
C=C(C)[C@@H]1CC=C(Cn2cc(COc3ccc(C4NC(=O)NC(C)=C4C(=O)OCC)cc3OC)nn2)CC1 (some centres not stated) |  |  |  |  |  |  |  | 26.7 | 11.3 | 82.5 | > 100 | 87.3 | > 100 | 54.4 | 53.8 | > 100 | 75.76 | 
C=C(C)[C@@H]1CC=C(Cn2cc(COc3ccccc3C3NC(=O)NC4=C3C(=O)CC(C)(C)C4)nn2)CC1 (some centres not stated) |  |  |  |  |  |  |  | 26.5 | 27 | 45 | > 100 | 26.7 | 38.7 | 21.7 | 11.8 | 28.9 | 78.72 | 
C=C(C)[C@@H]1CC=C(Cn2cc(COc3cccc(C4NC(=O)NC(C)=C4C(C)=O)c3)nn2)CC1 (some centres not stated) |  |  |  |  |  |  |  | 31.6 | 30.5 | 43 | > 100 | 44.1 | > 100 | 49.8 | 13.3 | 86.2 | 115.66 | 
C=C(C)[C@@H]1CC=C(Cn2cc(COc3ccc(C4NC(=O)NC5=C4C(=O)CC(C)(C)C5)cc3)nn2)CC1 (some centres not stated) |  |  |  |  |  |  |  | 29.9 | 6.61 | > 100 | > 100 | 53.2 | > 100 | 24 | 29.3 | > 100 | 436.18 | 66
COc1cccc2c1C(=O)c1c(O)c3c(c(O)c1C2=O)C[C@@](O)(C(=O)CO)C[C@@H]3O[C@H]1C[C@H](N)[C@H](O)[C@H](C)O1 [DOXORUBICIN] |  |  |  |  |  |  |  | 1.66 | 0.09 | 0.99 | 0.78 | 0.02 | 0.46 | 15.7 | 0.04 | 0.88 | 1.47 | 
C=C(C)[C@@H]1CC=C(Cn2cc(COc3cccc(C4NC(=O)NC(C)=C4C(=O)OCC)c3)nn2)CC1 (some centres not stated) |  |  |  |  |  |  |  | 22.9 | 12.2 | 42.5 | > 100 | 39.7 | > 100 | > 100 | 18.4 | 73.4 | 507.82 | 41.7
CCOC(=O)C1=C(C)NC(=O)NC1c1cccc(O)c1 (configuration not stated) | Active | Active | Active | Active | Active | Active | Active |  |  |  |  |  |  |  |  |  |  | 
C=C(C)[C@@H]1CC=C(Cn2cc(COc3ccccc3C3NC(=O)NC(C)=C3C(C)=O)nn2)CC1 (some centres not stated) |  |  |  |  |  |  |  | 34.2 | 30.2 | 68.7 | > 100 | 80.3 | 83.1 | 62 | 34.3 | 79.5 | 29.51 | 
C=C(C)[C@@H]1CC=C(Cn2cc(COc3ccc(C4NC(=O)NC5=C4C(=O)CC(C)(C)C5)cc3OC)nn2)CC1 (some centres not stated) |  |  |  |  |  |  |  | 86.2 | 44 | 91.9 | > 100 | > 100 | > 100 | > 100 | 95 | > 100 | 71.34 | 
C=C(C)[C@@H]1CC=C(Cn2cc(COc3ccc(C4NC(=O)NC(C)=C4C(C)=O)cc3OC)nn2)CC1 (some centres not stated) |  |  |  |  |  |  |  | 3.83 | 77.9 | 53.3 | 80.2 | 88.1 | > 100 | 85.7 | 48 | 95 | 147.92 | 
C=C(C)[C@@H]1CC=C(Cn2cc(COc3cc(C4NC(=O)NC(C)=C4C(C)=O)ccc3OC)nn2)CC1 (some centres not stated) |  |  |  |  |  |  |  | > 100 | > 100 | > 100 | 84.9 | > 100 | > 100 | > 100 | > 100 | 96 | 486.19 | 
